Results on 1 compound are retold here after ChEMBL document CHEMBL3526048, “In vitro metabolism of rivoglitazone, a novel peroxisome proliferator-activated receptor γ agonist, in rat, monkey, and human liver microsomes and freshly isolated hepatocytes” (Drug Metab Dispos, 2011).

One data set has as its target Cytochrome P450 3A4 (Homo sapiens, UniProt P08684). The experiment in a line: Activity of human CYP3A4 expressed in microsomes isolated from baculovirus infected insect cell assessed as enzyme-mediated 2-((4-((2,4-dioxothiazolidin-5-yl)methyl)phenoxy)methyl)-1-methyl-1H-benzo[d]imidazol-6-yl hydrogen sulfate formation at 20 uM after 2 hrs by radio-HPLC/LC-MS/MS analysis. The class given is ADME. The essentials: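 Baculovirus-insect-cell microsomes expressing the human CYP (1 mg/ml protein) were incubated with [14C]rivoglitazone (20 μM) in 50 mM potassium phosphate (pH 7.4) or 100 mM Tris-HCl (pH 7.5) with an NADPH-generating system (2 mM NADP+, 20 mM glucose 6-phosphate, 2 units/ml G6PDH, 10 mM MgCl2) for 2 h at 37°C. Insect-cell control supersomes served as the control. Reactions were stopped with acetonitrile, and the concentrated supernatants were analysed by radio-HPLC, LC-MS and LC-MS/MS.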

The target of another data set is Cytochrome P450 3A5 (Homo sapiens, UniProt P20815). Nature of the data set: Activity of human CYP3A5 expressed in microsomes isolated from baculovirus infected insect cell assessed as enzyme-mediated 5-hydroxy-5-(4-((6-methoxy-1-methyl-1H-benzo[d]imidazol-2-yl)methoxy)benzyl)thiazolidine-2,4-dione formation at 20 uM after 2 hrs by radio-HPLC/LC-MS/MS analysis in presence of NADPH-generating system and NADPH-generating system/SAM. Type of data set: ADME. Put shortly:
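cDNA-expressed human CYP3A5 in baculovirus-insect-cell microsomes (1 mg/ml protein) was incubated with [¹⁴C]rivoglitazone (20 μM) in 50 mM potassium phosphate (pH 7.4) or 100 mM Tris-HCl (pH 7.5). NADPH-generating system: 2 mM NADP⁺, 20 mM glucose 6-phosphate, 2 units/ml G6PDH, 10 mM MgCl₂. Incubation ran 2 h at 37°C with shaking; insect-cell control supersomes served as control. Acetonitrile stop, supernatant concentrated, then radio-HPLC, LC-MS and LC-MS/MS.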

A further data set deals with Cytochrome P450 2C19 (Homo sapiens, UniProt P33261). Nature of the data set: Activity of human CYP2C19 expressed in microsomes isolated from baculovirus infected insect cell assessed as enzyme-mediated 3-(4-((6-methoxy-1-methyl-1H-benzo[d]imidazol-2-yl)methoxy)phenyl)-2-(methylthio)propanoic acid formation at 20 uM after 2 hrs by radio-HPLC/LC-MS/MS analysis in presence of NADPH-generating system/SAM and UDPGA/SAM. The class given is ADME.

Data set [1] addresses T1, UDP-glucuronosyltransferase 2B7 (Homo sapiens, UniProt P16662).
T1 sequence (P16662 whole entry): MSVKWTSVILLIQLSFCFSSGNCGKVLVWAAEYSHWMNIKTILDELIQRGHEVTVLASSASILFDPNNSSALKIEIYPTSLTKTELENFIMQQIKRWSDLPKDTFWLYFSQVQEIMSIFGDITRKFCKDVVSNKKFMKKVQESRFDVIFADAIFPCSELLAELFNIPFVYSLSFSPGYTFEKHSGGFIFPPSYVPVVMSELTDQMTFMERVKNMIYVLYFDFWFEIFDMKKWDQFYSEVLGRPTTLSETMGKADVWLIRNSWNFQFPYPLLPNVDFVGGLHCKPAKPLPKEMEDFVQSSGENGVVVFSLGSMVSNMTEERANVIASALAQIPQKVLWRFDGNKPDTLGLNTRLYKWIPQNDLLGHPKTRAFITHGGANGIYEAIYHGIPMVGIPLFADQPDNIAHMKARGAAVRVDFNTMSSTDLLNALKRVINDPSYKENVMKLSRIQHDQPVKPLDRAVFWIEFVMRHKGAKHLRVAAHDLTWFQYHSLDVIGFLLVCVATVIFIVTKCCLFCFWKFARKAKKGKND
The experiment in a line: Activity of human UGT2B7 expressed in microsomes isolated from baculovirus infected insect cell assessed as enzyme-mediated 2-((4-((2,4-dioxothiazolidin-5-yl)methyl)phenoxy)methyl)-1-methyl-1H-benzo[d]imidazol-6-yl hydrogen sulfate formation at 20 uM after 4 hrs by radio-HPLC/LC-MS/MS analysis. Type of data set: ADME.

Data set [2] addresses T2, UDP-glucuronosyltransferase 2B4 (Homo sapiens, UniProt P06133).
T2 sequence (P06133 whole entry): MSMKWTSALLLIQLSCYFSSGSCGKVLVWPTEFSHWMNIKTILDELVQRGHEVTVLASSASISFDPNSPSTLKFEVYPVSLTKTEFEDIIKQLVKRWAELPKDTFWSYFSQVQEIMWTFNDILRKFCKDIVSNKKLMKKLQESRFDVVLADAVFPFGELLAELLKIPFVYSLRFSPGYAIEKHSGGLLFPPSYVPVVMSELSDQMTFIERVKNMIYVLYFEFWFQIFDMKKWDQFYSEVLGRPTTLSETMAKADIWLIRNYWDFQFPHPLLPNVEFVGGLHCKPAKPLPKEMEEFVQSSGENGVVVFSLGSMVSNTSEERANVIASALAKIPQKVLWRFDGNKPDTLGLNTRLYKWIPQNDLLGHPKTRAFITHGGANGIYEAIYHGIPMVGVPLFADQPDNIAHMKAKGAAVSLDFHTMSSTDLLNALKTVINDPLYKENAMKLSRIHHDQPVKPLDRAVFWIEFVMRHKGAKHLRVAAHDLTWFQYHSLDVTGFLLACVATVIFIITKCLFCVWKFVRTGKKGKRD
The experiment in a line: Activity of human UGT2B4 expressed in microsomes isolated from baculovirus infected insect cell assessed as enzyme-mediated (2S,3S,4S,5R,6R)-6-((1-carboxy-2-(4-((6-methoxy-1-methyl-1H-benzo[d]imidazol-2-yl)methoxy)phenyl)ethylthio)carbonylamino)-3,4,5-trihydroxytetrahydro-2H-pyran-2-carboxylic acid formation at 20 uM after 4 hrs by radio-HPLC/LC-MS/MS analysis in presence of UDPGA. The class given is ADME.

Data set [3] is described as follows: Drug metabolism in cynomolgus monkey liver microsomes assessed as formation of 5-hydroxy-5-(4-((6-methoxy-1-methyl-1H-benzo[d]imidazol-2-yl)methoxy)benzyl)thiazolidine-2,4-dione at 20 uM after 2 hrs by radio-HPLC/LC-MS/MS analysis in presence of NADPH-generating system and NADPH-generating system/SAM. Type of data set: ADME, Macaca fascicularis.

Chain of Cytochrome P450 2C19 (P33261 whole entry): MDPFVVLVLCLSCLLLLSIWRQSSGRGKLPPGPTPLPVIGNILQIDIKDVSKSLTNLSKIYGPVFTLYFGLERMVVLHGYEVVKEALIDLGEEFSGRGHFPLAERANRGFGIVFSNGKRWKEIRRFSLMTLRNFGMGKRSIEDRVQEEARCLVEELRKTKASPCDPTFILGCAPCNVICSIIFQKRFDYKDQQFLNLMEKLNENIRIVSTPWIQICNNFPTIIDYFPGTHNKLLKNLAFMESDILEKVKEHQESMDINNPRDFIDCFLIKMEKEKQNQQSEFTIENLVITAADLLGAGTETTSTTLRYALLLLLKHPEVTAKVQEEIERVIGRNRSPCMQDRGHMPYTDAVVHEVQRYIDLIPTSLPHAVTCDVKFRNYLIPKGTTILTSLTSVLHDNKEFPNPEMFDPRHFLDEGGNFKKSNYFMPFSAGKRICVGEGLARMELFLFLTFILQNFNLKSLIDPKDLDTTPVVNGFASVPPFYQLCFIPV
Chain of Cytochrome P450 3A4 (P08684 whole entry): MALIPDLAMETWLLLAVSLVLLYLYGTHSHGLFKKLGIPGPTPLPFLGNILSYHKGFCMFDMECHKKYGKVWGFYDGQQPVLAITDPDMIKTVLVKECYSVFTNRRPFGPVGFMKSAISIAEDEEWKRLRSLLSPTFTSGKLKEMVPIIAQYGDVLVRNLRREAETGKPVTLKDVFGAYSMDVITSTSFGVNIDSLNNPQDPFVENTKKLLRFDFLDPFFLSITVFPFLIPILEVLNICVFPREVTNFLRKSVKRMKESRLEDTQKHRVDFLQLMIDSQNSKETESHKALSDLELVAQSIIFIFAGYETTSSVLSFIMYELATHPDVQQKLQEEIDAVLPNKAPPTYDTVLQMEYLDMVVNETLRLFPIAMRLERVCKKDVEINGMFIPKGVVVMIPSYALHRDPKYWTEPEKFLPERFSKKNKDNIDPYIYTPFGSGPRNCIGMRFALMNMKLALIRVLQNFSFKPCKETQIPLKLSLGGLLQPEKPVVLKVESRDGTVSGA
Chain of Cytochrome P450 3A5 (P20815 whole entry): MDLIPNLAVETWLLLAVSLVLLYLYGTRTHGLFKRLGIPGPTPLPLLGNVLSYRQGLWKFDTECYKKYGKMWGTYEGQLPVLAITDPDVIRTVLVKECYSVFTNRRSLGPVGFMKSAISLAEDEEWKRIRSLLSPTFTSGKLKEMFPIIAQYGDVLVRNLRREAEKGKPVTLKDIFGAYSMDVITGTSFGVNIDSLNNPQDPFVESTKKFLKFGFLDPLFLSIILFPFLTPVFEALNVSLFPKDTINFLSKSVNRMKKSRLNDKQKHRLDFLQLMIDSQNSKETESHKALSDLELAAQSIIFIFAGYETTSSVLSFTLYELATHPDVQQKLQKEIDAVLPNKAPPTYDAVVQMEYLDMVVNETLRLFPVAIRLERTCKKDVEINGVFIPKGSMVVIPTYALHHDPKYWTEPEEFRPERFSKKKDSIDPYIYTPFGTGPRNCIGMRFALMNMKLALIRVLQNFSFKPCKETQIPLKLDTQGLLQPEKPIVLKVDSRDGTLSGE

Consider `COc1ccc2nc(COc3ccc(C[14CH]4SC(=O)NC4=O)cc3)n(C)c2c1.Cl` (racemic), for which the Drug metabolism result on Cytochrome P450 3A4 is “metabolite_not_detected”; on Cytochrome P450 3A5 it was “metabolite_detected”; at Cytochrome P450 2C19, “metabolite_not_detected”; in data set [1], “metabolite_not_detected”; in data set [2] it was “metabolite_not_detected”; in data set [3], “metabolite_detected”.
